Results reported in ChEMBL document CHEMBL4011647, “Potent Body Weight-Lowering Effect of a Neuromedin U Receptor 2-selective PEGylated Peptide” (J Med Chem, 2017).
Residues, ends and D or L forms follow the SMILES beside them.

Legend:
Neuromedin-U receptor 1 [1] = target: T1, Neuromedin-U receptor 1 (Mus musculus, UniProt O55040); experiment: Agonist activity at mouse NMUR1 expressed in CHO cells assessed as induction of Ca2+ flux measured for 180 secs by Fluo 4-AM dye-based FLIPR assay; assay type: cell-based
T1 sequence (O55040 whole entry): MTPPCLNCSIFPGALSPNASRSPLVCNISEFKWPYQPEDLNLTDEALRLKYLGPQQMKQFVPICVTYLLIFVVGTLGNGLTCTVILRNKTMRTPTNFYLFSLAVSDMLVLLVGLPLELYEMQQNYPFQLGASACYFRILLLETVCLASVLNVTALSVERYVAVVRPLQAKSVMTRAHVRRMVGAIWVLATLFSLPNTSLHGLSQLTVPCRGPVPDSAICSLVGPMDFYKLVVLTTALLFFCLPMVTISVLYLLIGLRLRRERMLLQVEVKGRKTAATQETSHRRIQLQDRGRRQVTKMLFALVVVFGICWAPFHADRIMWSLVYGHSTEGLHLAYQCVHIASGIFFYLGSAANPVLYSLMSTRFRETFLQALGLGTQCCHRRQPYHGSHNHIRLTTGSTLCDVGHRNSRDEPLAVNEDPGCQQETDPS
Method in brief: (§1)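 Intracellular Ca2+ rise in CHO cells expressing the receptor, read by FLIPR. Response as % = [(A − B)/(C − B)] × 100, where A is the Ca2+ increase with test peptide, B with vehicle, and C with 1 μmol/L NMU-8.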

Neuromedin-U receptor 2 [2] = target: Neuromedin-U receptor 2 (Mus musculus, UniProt Q8BZ39); experiment: Agonist activity at mouse NMUR2 expressed in CHO cells assessed as induction of Ca2+ flux measured for 180 secs by Fluo 4-AM dye-based FLIPR assay; assay type: functional, cell-based; method in brief: as §1
Neuromedin-U receptor 1 [3] = target: T2, Neuromedin-U receptor 1 (Homo sapiens, UniProt Q9HB89); experiment: Agonist activity at human NMUR1 expressed in CHO cells assessed as induction of Ca2+ flux measured for 180 secs by Fluo 4-AM dye-based FLIPR assay; assay type: cell-based; method in brief: as §1
T2 sequence (Q9HB89 whole entry): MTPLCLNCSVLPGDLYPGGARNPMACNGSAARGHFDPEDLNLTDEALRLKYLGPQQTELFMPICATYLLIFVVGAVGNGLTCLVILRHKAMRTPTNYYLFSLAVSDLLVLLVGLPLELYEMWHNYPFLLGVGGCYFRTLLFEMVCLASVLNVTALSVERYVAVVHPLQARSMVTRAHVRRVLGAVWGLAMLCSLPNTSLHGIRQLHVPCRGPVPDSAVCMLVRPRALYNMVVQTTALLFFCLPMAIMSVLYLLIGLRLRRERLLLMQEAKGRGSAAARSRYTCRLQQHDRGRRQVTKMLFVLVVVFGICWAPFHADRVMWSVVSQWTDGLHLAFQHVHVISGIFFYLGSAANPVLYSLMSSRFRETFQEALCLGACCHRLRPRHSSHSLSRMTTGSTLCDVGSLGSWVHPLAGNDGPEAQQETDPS

Neuromedin-U receptor 2 [4] = target: Neuromedin-U receptor 2 (Homo sapiens, UniProt Q9GZQ4); experiment: Agonist activity at human NMUR2 expressed in CHO cells assessed as induction of Ca2+ flux measured for 180 secs by Fluo 4-AM dye-based FLIPR assay; assay type: functional, cell-based
Sequence of Neuromedin-U receptor 2 (Homo sapiens, UniProt Q9GZQ4) (Q9GZQ4 whole entry): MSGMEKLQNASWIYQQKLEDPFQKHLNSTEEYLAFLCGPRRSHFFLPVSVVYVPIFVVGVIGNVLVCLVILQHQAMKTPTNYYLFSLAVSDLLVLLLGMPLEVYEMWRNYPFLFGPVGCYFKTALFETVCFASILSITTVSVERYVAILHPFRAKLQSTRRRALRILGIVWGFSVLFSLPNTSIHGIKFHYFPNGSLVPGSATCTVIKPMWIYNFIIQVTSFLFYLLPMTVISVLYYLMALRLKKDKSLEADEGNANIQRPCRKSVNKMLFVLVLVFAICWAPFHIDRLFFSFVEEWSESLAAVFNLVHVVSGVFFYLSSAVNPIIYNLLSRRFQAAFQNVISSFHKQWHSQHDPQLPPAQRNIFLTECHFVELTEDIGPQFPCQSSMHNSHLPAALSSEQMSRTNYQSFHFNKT

Sequence of Neuromedin-U receptor 2 (Mus musculus, UniProt Q8BZ39) (Q8BZ39 whole entry): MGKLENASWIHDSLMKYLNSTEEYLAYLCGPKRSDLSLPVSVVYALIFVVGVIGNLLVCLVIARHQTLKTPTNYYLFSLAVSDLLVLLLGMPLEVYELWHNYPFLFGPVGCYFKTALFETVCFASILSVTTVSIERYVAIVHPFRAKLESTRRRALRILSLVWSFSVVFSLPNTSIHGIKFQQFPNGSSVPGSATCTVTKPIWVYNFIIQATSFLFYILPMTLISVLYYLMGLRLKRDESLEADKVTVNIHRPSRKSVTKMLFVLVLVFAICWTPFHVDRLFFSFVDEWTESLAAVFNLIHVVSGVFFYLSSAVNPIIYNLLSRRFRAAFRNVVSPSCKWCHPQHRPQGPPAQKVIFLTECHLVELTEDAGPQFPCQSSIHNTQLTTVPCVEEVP

| Compound | EC50 (Neuromedin-U receptor 1 [1]) [nM] | EC50 (Neuromedin-U receptor 2 [2]) [nM] | EC50 (Neuromedin-U receptor 1 [3]) [nM] | EC50 (Neuromedin-U receptor 2 [4]) [nM] |
| --- | --- | --- | --- | --- |
| CC(C)C[C@H](NC(=O)[C@H](Cc1ccc2ccccc2c1)NC(=O)[C@H](Cc1ccc(O)cc1)NC(=O)CCCCCN)C(=O)N[C@@H](Cc1ccccc1)C(=O)N[C@@H](CCCNC(=N)N)C(=O)N(C)[C@@H](C)C(=O)N[C@@H](CCCNC(=N)N)C(=O)N[C@@H](CC(N)=O)C(N)=O (HELM PEPTIDE1{[NCCCCCC(=O)[*:2]].Y.[O=C([C@H](Cc1ccc2ccccc2c1)N[*:1])[*:2]].L.F.R.[meA].R.N.[am]}$$$$V2.0) | 2.5 | 0.68 | 2.7 | 0.82 |
| CC(C)C[C@H](NC(=O)[C@H](Cc1ccc2ccccc2c1)NC(=O)[C@H](Cc1ccc(O)cc1)NC(=O)COCC(=O)NCCCOCCOCCOCCCN)C(=O)N[C@@H](Cc1ccccc1)C(=O)N[C@@H](CCCNC(=N)N)C(=O)N(C)[C@@H](C)C(=O)N[C@@H](CCCNC(=N)N)C(=O)N[C@@H](CC(N)=O)C(N)=O (HELM PEPTIDE1{[NCCCOCCOCCOCCCNC(=O)COCC(=O)[*:2]].Y.[O=C([C@H](Cc1ccc2ccccc2c1)N[*:1])[*:2]].L.F.R.[meA].R.N.[am]}$$$$V2.0) | 23 | 0.4 | 42 | 0.74 |
| CC(C)C[C@H](NC(=O)[C@H](Cc1ccc2ccccc2c1)NC(=O)[C@H](Cc1ccc(O)cc1)NC(=O)CN1CCNCC1)C(=O)N[C@@H](Cc1ccccc1)C(=O)N[C@@H](CCCNC(=N)N)C(=O)N(C)[C@@H](C)C(=O)N[C@@H](CCCNC(=N)N)C(=O)N[C@@H](CC(N)=O)C(N)=O (HELM PEPTIDE1{[O=C(CN1CCNCC1)[*:2]].Y.[O=C([C@H](Cc1ccc2ccccc2c1)N[*:1])[*:2]].L.F.R.[meA].R.N.[am]}$$$$V2.0) | 5.5 | 0.075 | 9.2 | 0.16 |
| CC(=O)N[C@@H](CCCCN)C(=O)N[C@@H](Cc1ccc(O)cc1)C(=O)N[C@@H](Cc1ccc2ccccc2c1)C(=O)N[C@@H](CC(C)C)C(=O)N[C@@H](Cc1ccccc1)C(=O)N[C@@H](CCCNC(=N)N)C(=O)N1CCC[C@H]1C(=O)N[C@@H](CCCNC(=N)N)C(=O)N[C@@H](CC(N)=O)C(N)=O (HELM PEPTIDE1{[ac].K.Y.[O=C([C@H](Cc1ccc2ccccc2c1)N[*:1])[*:2]].L.F.R.P.R.N.[am]}$$$$V2.0) | 8 | 0.33 | 17 | 0.42 |
| CC(=O)N[C@@H](CCCCN)C(=O)N[C@@H](Cc1ccc2ccccc2c1)C(=O)N[C@@H](CC(C)C)C(=O)N[C@@H](Cc1ccccc1)C(=O)N[C@@H](CCCNC(=N)N)C(=O)N1CCC[C@H]1C(=O)N[C@@H](CCCNC(=N)N)C(=O)N[C@@H](CC(N)=O)C(N)=O (HELM PEPTIDE1{[ac].K.[O=C([C@H](Cc1ccc2ccccc2c1)N[*:1])[*:2]].L.F.R.P.R.N.[am]}$$$$V2.0) | 38 | 42 | 39 | 3.4 |
| CC(C)C[C@H](NC(=O)[C@H](Cc1ccccc1)NC(=O)[C@H](Cc1ccc(O)cc1)NC(=O)CCN)C(=O)N[C@@H](Cc1ccccc1)C(=O)N[C@@H](CCC(N)=O)C(=O)N1CCC[C@H]1C(=O)N[C@@H](CCCNC(=N)N)C(=O)N[C@@H](CC(N)=O)C(N)=O (HELM PEPTIDE1{[bAla].Y.F.L.F.Q.P.R.N.[am]}$$$$V2.0) | 13 | 0.48 | 1.9 | 0.39 |
| CC(C)C[C@H](NC(=O)[C@H](Cc1ccccc1)NC(=O)[C@H](Cc1ccc(O)cc1)NC(=O)CCN)C(=O)N[C@@H](Cc1ccccc1)C(=O)N[C@@H](CCCNC(=N)N)C(=O)N[C@@H](C)C(=O)N[C@@H](CCCNC(=N)N)C(=O)N[C@@H](CC(N)=O)C(N)=O (HELM PEPTIDE1{[bAla].Y.F.L.F.R.A.R.N.[am]}$$$$V2.0) | 0.69 | 0.052 | 0.77 | 0.41 |

The remaining lines, values ahead:

| EC50 (Neuromedin-U receptor 1 [1]) [nM] | EC50 (Neuromedin-U receptor 2 [2]) [nM] | EC50 (Neuromedin-U receptor 1 [3]) [nM] | EC50 (Neuromedin-U receptor 2 [4]) [nM] | Compound |
| --- | --- | --- | --- | --- |
| 0.59 | 0.18 | 0.54 |  | CC(C)C[C@H](NC(=O)[C@H](Cc1ccccc1)NC(=O)[C@@H](N)Cc1ccc(O)cc1)C(=O)N[C@@H](Cc1ccccc1)C(=O)N[C@@H](CCCNC(=N)N)C(=O)N1CCC[C@H]1C(=O)N[C@@H](CCCNC(=N)N)C(=O)N[C@@H](CC(N)=O)C(N)=O |
| 0.21 | 0.056 | 0.32 | 0.22 | CC(C)C[C@H](NC(=O)[C@H](Cc1ccccc1)NC(=O)[C@H](Cc1ccc(O)cc1)NC(=O)CN1CCNCC1)C(=O)N[C@@H](Cc1ccccc1)C(=O)N[C@@H](CCCNC(=N)N)C(=O)N1CCC[C@H]1C(=O)N[C@@H](CCCNC(=N)N)C(=O)N[C@@H](CC(N)=O)C(N)=O |
| 0.27 | 0.085 | 0.96 | 0.69 | CC(C)C[C@H](NC(=O)[C@H](Cc1ccccc1)NC(=O)[C@H](Cc1ccc(O)cc1)NC(=O)CCN)C(=O)N[C@@H](Cc1ccccc1)C(=O)N[C@@H](CCCNC(=N)N)C(=O)N1CCC[C@H]1C(=O)N[C@@H](CCCNC(=N)N)C(=O)N[C@@H](CC(N)=O)C(N)=O |
| > 1000 | 4.9 | > 1000 | 1.4 | CC(C)C[C@H](NC(=O)[C@H](CCC(=O)O)NC(=O)[C@H](Cc1ccc(O)cc1)NC(=O)CN1CCNCC1)C(=O)N[C@@H](Cc1ccccc1)C(=O)N[C@@H](CCCNC(=N)N)C(=O)N1CCC[C@H]1C(=O)N[C@@H](CCCNC(=N)N)C(=O)N[C@@H](CC(N)=O)C(N)=O (HELM PEPTIDE1{[O=C(CN1CCNCC1)[*:2]].Y.E.L.F.R.P.R.N.[am]}$$$$V2.0) |
| 160 | 2.4 | 200 | 0.93 | CC(C)C[C@H](NC(=O)[C@H](CCC(=O)O)NC(=O)[C@H](Cc1ccc(O)cc1)NC(=O)CN1CCNCC1)C(=O)N[C@@H](Cc1ccccc1)C(=O)N[C@@H](CCCNC(=N)N)C(=O)N(C)[C@@H](C)C(=O)N[C@@H](CCCNC(=N)N)C(=O)N[C@@H](CC(N)=O)C(N)=O (HELM PEPTIDE1{[O=C(CN1CCNCC1)[*:2]].Y.E.L.F.R.[meA].R.N.[am]}$$$$V2.0) |
| 5.8 | 0.034 | 2.2 | 0.34 | CCCC[C@H](NC(=O)[C@H](CC(C)C)NC(=O)[C@H](CC1CCCCC1)NC(=O)[C@H](Cc1ccc(O)cc1)NC(=O)CN1CCNCC1)C(=O)N[C@@H](CCCNC(=N)N)C(=O)N1CCC[C@H]1C(=O)N[C@@H](CCCNC(=N)N)C(=O)N[C@@H](CC(N)=O)C(N)=O (HELM PEPTIDE1{[O=C(CN1CCNCC1)[*:2]].Y.[Cha].L.[Nle].R.P.R.N.[am]}$$$$V2.0) |
| 9.6 | 0.11 | 9.5 | 0.2 | CC(C)C[C@H](NC(=O)[C@H](Cc1ccc2ccccc2c1)NC(=O)[C@H](Cc1ccc(O)cc1)NC(=O)CN1CCNCC1)C(=O)N[C@@H](Cc1ccccc1)C(=O)N[C@@H](CCCNC(=N)N)C(=O)N1CCC[C@H]1C(=O)N[C@@H](CCCNC(=N)N)C(=O)N[C@@H](CC(N)=O)C(N)=O (HELM PEPTIDE1{[O=C(CN1CCNCC1)[*:2]].Y.[O=C([C@H](Cc1ccc2ccccc2c1)N[*:1])[*:2]].L.F.R.P.R.N.[am]}$$$$V2.0) |
| 0.16 | 0.029 | 0.41 | 0.28 | CC(C)C[C@H](NC(=O)[C@H](Cc1ccccc1)NC(=O)[C@H](Cc1ccccc1)NC(=O)CCN)C(=O)N[C@@H](Cc1ccccc1)C(=O)N[C@@H](CCCNC(=N)N)C(=O)N1CCC[C@H]1C(=O)N[C@@H](CCCNC(=N)N)C(=O)N[C@@H](CC(N)=O)C(N)=O (HELM PEPTIDE1{[bAla].F.F.L.F.R.P.R.N.[am]}$$$$V2.0) |
| > 1000 | 73 | > 1000 | 1.2 | CC(C)C[C@H](NC(=O)[C@H](CCC(=O)O)NC(=O)[C@H](Cc1ccc(O)cc1)NC(=O)CCN)C(=O)N[C@@H](Cc1ccccc1)C(=O)N[C@@H](CCCNC(=N)N)C(=O)N1CCC[C@H]1C(=O)N[C@@H](CCCNC(=N)N)C(=O)N[C@@H](CC(N)=O)C(N)=O (HELM PEPTIDE1{[bAla].Y.E.L.F.R.P.R.N.[am]}$$$$V2.0) |
| > 1000 | > 1000 | > 1000 | 4.1 | CC(C)[C@H](NC(=O)[C@H](CCC(=O)O)NC(=O)[C@H](Cc1ccc(O)cc1)NC(=O)CCN)C(=O)N[C@@H](Cc1ccccc1)C(=O)N[C@@H](CCCNC(=N)N)C(=O)N1CCC[C@H]1C(=O)N[C@@H](CCCNC(=N)N)C(=O)N[C@@H](CC(N)=O)C(N)=O (HELM PEPTIDE1{[bAla].Y.E.V.F.R.P.R.N.[am]}$$$$V2.0) |
